The source made the active and inactive calls. The rule behind the calls is not given here.
What was measured:
[1] = Cytotoxicity against human K562/A02 cells expressing p-glycoprotein assessed as cell killing at 5 uM after 72 hrs by MTS assay; assay type: cell-based; conditions: k562/a02, 72 h
[2] = Cytotoxicity against human K562/A02 cells expressing p-glycoprotein after 72 hrs by MTS assay; assay type: functional, cell-based; conditions: K562/A02, 72 h
Summary of the method: (§1)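 K562 and K562/A02 cells (1 × 10⁴/well) seeded in RPMI-1640 and incubated 24 h. Exponentially growing cells then exposed to various compound concentrations for 72 h at 37 °C (5% CO₂, 95% humidity). MTS added for 3 h more, absorbance read at 490 nm. IC₅₀ from dose-response curves, mean of triplicate experiments.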

K562 [3] = experiment: Cytotoxicity against human K562 cells after 72 hrs by MTS assay; assay type: functional, cell-based; conditions: K562, 72 h; summary of the method: as §1
K562 [4] = experiment: Cytotoxicity against human K562 cells assessed as cell killing at 5 uM after 72 hrs by MTS assay; assay type: cell-based; conditions: k562, 72 h
K562 [5] = experiment: Ratio of IC50 for human K562/A02 cells expressing p-glycoprotein to IC50 for human K562 cells; assay type: functional
[6] = Reversal of p-glycoprotein-mediated multidrug-resistant in human K562/A02 cells assessed as increase of adriamycin-induced cytotoxic effect at 2.5 uM treated for 24 hrs followed by adriamycin treated 6 hrs after drug washout by MTS assay; assay type: cell-based
[7] = molecular target: T1, ATP-dependent translocase ABCB1 (Homo sapiens, UniProt P08183); experiment: Inhibition of p-glycoprotein in human K562/A02 cells assessed as accumulation of adriamycin by flow cytometry; assay type: cell-based
T1 sequence (P08183 whole entry): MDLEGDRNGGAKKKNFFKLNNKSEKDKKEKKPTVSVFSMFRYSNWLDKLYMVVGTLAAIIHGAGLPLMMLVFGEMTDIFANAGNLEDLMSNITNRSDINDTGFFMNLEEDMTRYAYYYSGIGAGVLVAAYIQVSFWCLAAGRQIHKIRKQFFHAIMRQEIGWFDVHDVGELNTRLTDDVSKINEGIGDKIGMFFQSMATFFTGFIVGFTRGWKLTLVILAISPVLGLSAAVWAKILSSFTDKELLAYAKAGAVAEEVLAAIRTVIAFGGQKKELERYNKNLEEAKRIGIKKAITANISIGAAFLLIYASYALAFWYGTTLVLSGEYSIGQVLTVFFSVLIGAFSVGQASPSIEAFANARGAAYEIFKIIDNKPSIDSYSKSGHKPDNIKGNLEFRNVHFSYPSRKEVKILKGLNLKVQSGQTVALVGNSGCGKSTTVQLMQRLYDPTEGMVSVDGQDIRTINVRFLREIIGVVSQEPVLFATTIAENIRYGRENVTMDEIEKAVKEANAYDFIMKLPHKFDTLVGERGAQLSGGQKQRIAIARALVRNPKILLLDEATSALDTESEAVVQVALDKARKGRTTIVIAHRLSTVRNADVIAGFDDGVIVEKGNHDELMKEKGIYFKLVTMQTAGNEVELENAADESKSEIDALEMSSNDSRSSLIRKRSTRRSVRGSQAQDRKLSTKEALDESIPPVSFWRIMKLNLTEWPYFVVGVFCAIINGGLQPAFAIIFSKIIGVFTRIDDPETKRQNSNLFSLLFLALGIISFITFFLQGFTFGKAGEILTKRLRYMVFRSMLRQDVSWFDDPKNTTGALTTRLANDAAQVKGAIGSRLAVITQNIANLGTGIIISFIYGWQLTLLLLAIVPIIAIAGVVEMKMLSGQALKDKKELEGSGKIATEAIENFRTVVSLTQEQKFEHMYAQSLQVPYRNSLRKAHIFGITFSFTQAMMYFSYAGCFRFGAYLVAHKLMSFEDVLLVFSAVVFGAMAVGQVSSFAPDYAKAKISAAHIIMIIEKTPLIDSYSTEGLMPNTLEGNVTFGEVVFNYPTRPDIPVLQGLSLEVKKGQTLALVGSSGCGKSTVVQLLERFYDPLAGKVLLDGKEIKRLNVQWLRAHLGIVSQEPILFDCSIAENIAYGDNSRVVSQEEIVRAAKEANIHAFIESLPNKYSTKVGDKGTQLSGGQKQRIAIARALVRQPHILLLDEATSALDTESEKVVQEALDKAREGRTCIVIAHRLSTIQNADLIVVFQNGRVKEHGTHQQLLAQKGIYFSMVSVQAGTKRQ
Summary of the method: (§2)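 Rh123 or adriamycin (0.5) then added for 30 min. Stopped with ice-cold PBS and centrifugation, washed three times in ice-cold PBS, analysed by flow cytometry. Fluorescence expressed as fold of 0.1% DMSO control; three independent experiments.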

[8] = molecular target: T1, ATP-dependent translocase ABCB1; experiment: Inhibition of p-glycoprotein mRNA expression in human K562/A02 cells at 5 uM after 72 hrs by RT-PCR analysis; assay type: functional, cell-based; conditions: k562/a02, 72 h
K562/A02 [9] = experiment: Reversal of p-glycoprotein-mediated multidrug-resistant in human K562/A02 cells assessed as increase of adriamycin-induced cytotoxic effect after 72 hrs by MTS assay; assay type: cell-based
Summary of the method: (§3)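 Viability by MTS assay. Survival rate expressed as percent growth relative to untreated control, mean ± S.D. of three independent experiments.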

[10] = Reversal of p-glycoprotein-mediated multidrug-resistant in human K562/A02 cells assessed as increase of adriamycin-induced cytotoxic effect at 2.5 uM treated for 24 hrs followed by adriamycin treated 24 hrs after drug washout by MTS assay; assay type: cell-based; conditions: K562/A02, 24 h
K562/A02 [11] = experiment: Reversal of p-glycoprotein-mediated multidrug-resistant in human K562/A02 cells assessed as increase of adriamycin-induced cytotoxic effect at 2.5 uM after 72 hrs by MTS assay; assay type: cell-based; summary of the method: as §3
[12] = molecular target: T1, ATP-dependent translocase ABCB1; experiment: Inhibition of p-glycoprotein-mediated rhodamine 123 efflux in human K562/A02 cells at 2.5 uM after 60 mins by fluorescence microscopic analysis; assay type: cell-based; conditions: k562/a02, 1 h
[13] = molecular target: T1, ATP-dependent translocase ABCB1; experiment: Inhibition of p-glycoprotein-mediated rhodamine 123 efflux in human K562/A02 cells after 60 mins by fluorescence microscopic analysis; assay type: cell-based; conditions: k562/a02, 1 h
[14] = Cytotoxicity against human K562/A02 cells expressing p-glycoprotein assessed as cell survival rate at 1.25 uM after 72 hrs by MTS assay; assay type: cell-based; conditions: read-out: Activity
K562 [15] = experiment: Potentiation of adriamycin-induced cytotoxic effect in human K562 cells assessed as cell survival rate at 1.25 to 5 uM after 72 hrs by MTS assay; assay type: functional, cell-based; summary of the method: as §3
[16] = molecular target: T1, ATP-dependent translocase ABCB1; experiment: Inhibition of p-glycoprotein protein expression in human K562/A02 cells at 5 uM after 72 hrs by Western blot analysis; assay type: functional, cell-based; conditions: k562/a02, 72 h
K562/A02 [17] = experiment: Reversal of p-glycoprotein-mediated multidrug-resistant in human K562/A02 cells assessed as increase of adriamycin-induced cytotoxic effect at 1.25 uM after 72 hrs by MTS assay; assay type: cell-based; summary of the method: as §3
[18] = molecular target: T1, ATP-dependent translocase ABCB1; experiment: Inhibition of p-glycoprotein in human K562/A02 cells assessed as accumulation of rhodamine 123 by flow cytometry; assay type: cell-based; summary of the method: as §2
[19] = Induction of ATPase activity of p-glycoprotein at 40 uM by luminescence assay relative to control
[20] = Reversal of p-glycoprotein-mediated multidrug-resistant in human K562/A02 cells assessed as increase of adriamycin-induced cytotoxic effect at 2.5 uM treated 24 hrs before adriamycin challenge followed by drug washout by MTS assay; assay type: cell-based
K562/A02 [21] = experiment: Reversal of p-glycoprotein-mediated multidrug-resistant in human K562/A02 cells assessed as increase of adriamycin-induced cytotoxic effect at 5 uM after 72 hrs by MTS assay; assay type: cell-based; summary of the method: as §3
[22] = Reversal of p-glycoprotein-mediated multidrug-resistant in human K562/A02 cells assessed as increase of adriamycin-induced cytotoxic effect at 2.5 uM treated for 24 hrs followed by adriamycin treated 12 hrs after drug washout by MTS assay; assay type: cell-based
[23] = molecular target: T1, ATP-dependent translocase ABCB1; experiment: Inhibition of p-glycoprotein in human K562/A02 cells assessed as accumulation of rhodamine 123 at 10 uM by flow cytometry relative to control; assay type: cell-based; conditions: k562/a02, 10 µM; summary of the method: as §2
K562 [24] = experiment: Induction of rhodamine 123 accumulation in human K562 cells at 0.3 to 10 uM by flow cytometry; assay type: functional, cell-based; summary of the method: as §2
K562 [25] = experiment: Induction of adriamycin accumulation in human K562 cells at 0.3 to 10 uM by flow cytometry; assay type: functional, cell-based; summary of the method: as §2
[26] = Induction of ATPase activity of p-glycoprotein at 200 uM by luminescence assay relative to control
[27] = Reversal of p-glycoprotein-mediated multidrug-resistant in human K562/A02 cells assessed as increase of adriamycin-induced cytotoxic effect at 10 uM treated for 24 hrs followed by adriamycin treated 6 hrs after drug washout by MTS assay
[28] = Reversal of p-glycoprotein-mediated multidrug-resistant in human K562/A02 cells assessed as increase of adriamycin-induced cytotoxic effect at 10 uM treated 24 hrs before adriamycin challenge followed by drug washout by MTS assay
[29] = Reversal of p-glycoprotein-mediated multidrug-resistant in human K562/A02 cells assessed as increase of adriamycin-induced cytotoxic effect at 10 uM treated for 24 hrs followed by adriamycin treated 12 hrs after drug washout by MTS assay
[30] = Reversal of p-glycoprotein-mediated multidrug-resistant in human K562/A02 cells assessed as increase of adriamycin-induced cytotoxic effect at 10 uM treated for 24 hrs followed by adriamycin treated 24 hrs after drug washout by MTS assay; conditions: K562/A02, 24 h

Molecule	Activity [1]	IC50 [2]	IC50 (K562 [3])	Activity (K562 [4])	also measured
CCCN1Cc2cc(OC)c3c(c2-c2c(cc(OC)c4c2OCO4)C1)OCO3	10%	87.6 µM	106 µM	10%	–
COc1cc2c(c3c1OCO3)-c1c(cc(OC)c3c1OCO3)CN(CCO)C2	10%	> 200 µM	> 200 µM	10%	–
COc1cccc2c1C(=O)c1c(O)c3c(c(O)c1C2=O)C[C@@](O)(C(=O)CO)C[C@@H]3O[C@H]1C[C@H](N)[C@H](O)[C@H](C)O1 [DOXORUBICIN]	–	46.7 µM	–	–	Ratio IC50 (K562 [5]): 108
COC(=O)CN1Cc2cc(OC)c3c(c2-c2c(cc(OC)c4c2OCO4)C1=O)OCO3	–	> 100 µM	> 100 µM	–	–
COc1cc2c(c3c1OCO3)-c1c(cc(OC)c3c1OCO3)C(=O)N(Cc1ccccc1)C2	–	53.4 µM	43.5 µM	–	–
COc1cc2c(c3c1OCO3)-c1c(cc(OC)c3c1OCO3)CN(CCc1ccc3c(c1)OCO3)C2	10%	46.9 µM	53.7 µM	10%	IC50 [6]: 2.47 µM; inhibition (INH) [7]: Dose-dependent effect; inhibition (INH) [8]: Not Active; Activity (K562/A02 [9]): Dose-dependent effect; IC50 [10]: 10.3 µM; Activity (K562/A02 [11]): 8%; inhibition (INH) [12]: Active; inhibition (INH) [13]: Dose-dependent effect; viability at 72 h, 1.25 µM [14]: 98%; Activity (K562 [15]): inactive; inhibition (INH) [16]: Not Active; Activity (K562/A02 [17]): 30%; inhibition (INH) [18]: Dose-dependent effect; RLU [19]: 283000; IC50 [20]: 1.78 µM; Activity (K562/A02 [21]): 6%; IC50 [22]: 5.03 µM; fold change (FC) [23]: 11.2; Activity (K562 [24]): inactive; Activity (K562 [25]): inactive
COc1cc2c(c3c1OCO3)-c1c(cc(OC)c3c1OCO3)CN(Cc1ccccc1)C2	10%	112 µM	> 200 µM	10%	inhibition (INH) [8]: Not Active; inhibition (INH) [16]: Not Active; inhibition (INH) [18]: Dose-dependent effect; inhibition (INH) [23]: Active; Activity (K562 [24]): inactive
CCCCN1Cc2cc(OC)c3c(c2-c2c(cc(OC)c4c2OCO4)C1=O)OCO3	–	44.6 µM	41.7 µM	–	–
CCN1Cc2cc(OC)c3c(c2-c2c(cc(OC)c4c2OCO4)C1=O)OCO3	–	> 100 µM	> 100 µM	–	–
COC(=O)c1cc(OC)c2c(c1-c1c(C(=O)OC)cc(OC)c3c1OCO3)OCO2 [BIFENDATE]	–	–	–	–	fold change (FC) [23]: 1.2
CCN1Cc2cc(OC)c3c(c2-c2c(cc(OC)c4c2OCO4)C1)OCO3	10%	117 µM	125 µM	10%	–
COc1cc2c(c3c1OCO3)-c1c(cc(OC)c3c1OCO3)CN(C)C2	10%	107 µM	140 µM	10%	–
SODIUM ORTHOVANAD	–	–	–	–	RLU [26]: 282000
COc1ccc(CCN(C)CCCC(C#N)(c2ccc(OC)c(OC)c2)C(C)C)cc1OC (stereo unspecified)	–	–	–	–	inhibition (INH) [7]: Dose-dependent effect; IC50 [27]: 26.1 µM; IC50 [28]: 12.9 µM; inhibition (INH) [18]: Dose-dependent effect; Activity (K562/A02 [21]): > 50%; IC50 [29]: 51.1 µM; Activity (K562 [24]): inactive; IC50 [30]: 51.4 µM; Activity (K562 [25]): inactive
COC(=O)CN1Cc2cc(OC)c3c(c2-c2c(cc(OC)c4c2OCO4)C1)OCO3	–	> 100 µM	> 100 µM	–	–
CCCCN1Cc2cc(OC)c3c(c2-c2c(cc(OC)c4c2OCO4)C1)OCO3	–	> 100 µM	77.5 µM	–	–
COc1cc2c(c3c1OCO3)-c1c(cc(OC)c3c1OCO3)CN(c1ccccc1)C2	–	> 100 µM	> 100 µM	–	–
COc1cc2c(c3c1OCO3)-c1c(cc(OC)c3c1OCO3)CN(CCc1ccccc1)C2	10%	34.1 µM	45.4 µM	10%	inhibition (INH) [8]: Not Active; Activity (K562/A02 [11]): Active; inhibition (INH) [16]: Not Active; inhibition (INH) [18]: Dose-dependent effect; fold change (FC) [23]: 10.1; Activity (K562 [24]): inactive

From ChEMBL document CHEMBL2010685, “Synthesis and biological evaluation of novel bifendate derivatives bearing 6,7-dihydro-dibenzo[c,e]azepine scaffold as potent P-glycoprotein inhibitors” (Eur J Med Chem, 2012)
